Source: ChEMBL document CHEMBL1154384, “New classes of potent and bioavailable human renin inhibitors” (Bioorg Med Chem Lett, 2009)

Experiments:
[1] = target: T1, Renin (Homo sapiens, UniProt P00797); experiment: Inhibition of human rennin in human plasma assessed as accumulation of angiotensin 1 using human tetradecapeptide by immunoassay; type: cell-free
T1 sequence (P00797 whole entry): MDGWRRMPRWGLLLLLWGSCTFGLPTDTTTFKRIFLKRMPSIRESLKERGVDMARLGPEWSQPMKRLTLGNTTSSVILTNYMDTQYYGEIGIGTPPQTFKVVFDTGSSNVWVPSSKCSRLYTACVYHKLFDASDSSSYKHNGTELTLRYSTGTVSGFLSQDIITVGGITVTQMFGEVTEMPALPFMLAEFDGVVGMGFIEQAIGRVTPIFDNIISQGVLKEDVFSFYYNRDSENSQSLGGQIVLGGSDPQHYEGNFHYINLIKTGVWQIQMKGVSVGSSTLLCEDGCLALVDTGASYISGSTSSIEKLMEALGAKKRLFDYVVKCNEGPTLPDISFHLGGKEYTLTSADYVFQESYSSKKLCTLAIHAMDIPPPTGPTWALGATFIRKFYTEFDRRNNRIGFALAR

[2] = target: T1, Renin; experiment: Inhibition of human rennin in buffer assessed as accumulation of angiotensin 1 using human tetradecapeptide by immunoassay
[3] = Dissociation constant, pKa of the compound; type: physicochemical
In short: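 pKa of the template's secondary amine, measured experimentally. Compounds poorly soluble in water in their neutral form were measured in solvent mixtures, so their values could only be estimated.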

[4] = Oral bioavailability in Wistar rat at 10 mg/kg; type: ADME, organism-based; details: in vivo
[5] = target: Cytochrome P450 3A4 (Homo sapiens, UniProt P08684); experiment: Inhibition of CYP3A4; type: ADME
Sequence of Cytochrome P450 3A4 (P08684 whole entry): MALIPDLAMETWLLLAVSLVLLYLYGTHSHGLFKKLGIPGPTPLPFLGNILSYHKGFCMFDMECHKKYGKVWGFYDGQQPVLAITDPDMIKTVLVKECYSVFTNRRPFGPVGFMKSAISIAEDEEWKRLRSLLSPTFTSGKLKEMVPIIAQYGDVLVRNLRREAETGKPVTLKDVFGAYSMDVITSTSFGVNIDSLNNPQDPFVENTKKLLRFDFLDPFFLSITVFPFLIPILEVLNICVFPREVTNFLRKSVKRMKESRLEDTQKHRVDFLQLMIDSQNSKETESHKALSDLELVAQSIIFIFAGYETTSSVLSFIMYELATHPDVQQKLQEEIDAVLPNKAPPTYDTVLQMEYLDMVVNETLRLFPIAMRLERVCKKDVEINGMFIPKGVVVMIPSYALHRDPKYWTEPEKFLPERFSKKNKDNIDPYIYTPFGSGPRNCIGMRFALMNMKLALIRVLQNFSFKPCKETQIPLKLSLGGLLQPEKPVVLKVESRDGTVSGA

SMILES | IC50 [1] [nM] | IC50 [2] [nM] | bioavailability [4] [%] | pKa [3] | IC50 [5] [nM]
O=C(C1=C(c2ccc(CCCOc3c(F)ccc(F)c3Cl)cc2)C[C@H]2CNC[C@H]1N2)N(Cc1cccc(Cl)c1Cl)C1CC1 | 36 | 0.4 | – | 8.2 | –
O=C(C1=C(c2ccc(CCCOc3c(F)ccc(F)c3Cl)cc2)C[C@H]2CS(=O)(=O)C[C@H]1N2)N(Cc1cccc(Cl)c1Cl)C1CC1 | – | 6.4 | – | – | –
COc1cccc(CN(C(=O)C2=C(c3ccc(CCCOc4c(F)ccc(F)c4Cl)cc3)C(C)(C)CNC2)C2CC2)c1C | 7400 | 170 | 10 | – | –
COc1cccc(CN(C(=O)C2=C(c3ccc(CCCOc4c(F)ccc(F)c4Cl)cc3)C[C@H]3C[S+]([O-])C[C@H]2N3)C2CC2)c1C (some centres undefined) | – | 64 | – | – | –
O=C(C1=C(c2ccc(CCCOc3c(F)ccc(F)c3Cl)cc2)C[C@H]2CC[C@H]1N2)N(Cc1cccc(Cl)c1Cl)C1CC1 | 47 | 0.55 | – | – | 1900
CC1(C)CNCC(C(=O)N(Cc2cccc(Cl)c2Cl)C2CC2)=C1c1ccc(CCCOc2c(F)ccc(F)c2Cl)cc1 | 2000 | 31 | 10 | – | –
COc1cccc(CN(C(=O)C2=C(c3ccc(CCCOc4c(F)ccc(F)c4Cl)cc3)C[C@H]3CNC[C@H]2N3)C2CC2)c1C | 54 | 1.37 | – | 3.6 | –
O=C(C1=C(c2ccc(CCCOc3c(F)ccc(F)c3Cl)cc2)C(F)(F)CNC1)N(Cc1cccc(Cl)c1Cl)C1CC1 | – | 800 | 10 | – | –
COc1cccc(CN(C(=O)C2=C(c3ccc(CCCOc4c(F)ccc(F)c4Cl)cc3)C[C@H]3COC[C@H]2N3)C2CC2)c1C | 42 | 0.49 | – | 6.5 | 1000
COc1cccc(CN(C(=O)C2=C(c3ccc(CCCOc4c(F)ccc(F)c4Cl)cc3)C[C@H]3CC[C@H]2N3)C2CC2)c1C | 43 | 0.74 | – | – | –
Cc1cc(Cl)c(OCCOc2ccc(C3=C(C(=O)N(Cc4cccc(Cl)c4Cl)C4CC4)CNCC3)cc2)c(Cl)c1 | – | – | 10 | – | –

More lines, main results first:

IC50 [1] [nM] | IC50 [2] [nM] | bioavailability [4] [%] | SMILES | pKa [3] | IC50 [5] [nM]
55 | 0.68 | – | O=C(C1=C(c2ccc(CCCOc3c(F)ccc(F)c3Cl)cc2)C[C@H]2COC[C@H]1N2)N(Cc1cccc(Cl)c1Cl)C1CC1 | 6.5 | –
113 | 1.1 | – | O=C(C1=C(c2ccc(CCCOc3c(F)ccc(F)c3Cl)cc2)C[C@H]2CCC[C@H]1N2)N(Cc1cccc(Cl)c1Cl)C1CC1 | – | –
7400 | 210 | 10 | COc1cccc(CN(C(=O)C2=C(c3ccc(CCCOc4c(F)ccc(F)c4Cl)cc3)C3(CC3)CNC2)C2CC2)c1C | – | –
4000 | 34 | 10 | O=C(C1=C(c2ccc(CCCOc3c(F)ccc(F)c3Cl)cc2)C2(CC2)CNC1)N(Cc1cccc(Cl)c1Cl)C1CC1 | – | –
101 | 0.92 | – | COc1cccc(CN(C(=O)C2=C(c3ccc(CCCOc4c(F)ccc(F)c4Cl)cc3)C[C@H]3CCC[C@H]2N3)C2CC2)c1C | – | –
87 | 2 | 10 | COc1cccc(CN(C(=O)C2=C(c3ccc(CCCOc4c(F)ccc(F)c4Cl)cc3)CCNC2)C2CC2)c1C | – | –
– | 330 | 10 | COc1cccc(CN(C(=O)C2=C(c3ccc(CCCOc4c(F)ccc(F)c4Cl)cc3)C(F)(F)CNC2)C2CC2)c1C | – | –
53 | 1.2 | 10 | O=C(C1=C(c2ccc(CCCOc3c(F)ccc(F)c3Cl)cc2)CCNC1)N(Cc1cccc(Cl)c1Cl)C1CC1 | – | 1300
– | – | 10 | O=C(C1=C(c2ccc(CCCOc3cc(F)ccc3Br)cc2)CCNC1)N(Cc1ccccc1Cl)C1CC1 | – | –
